Holding throughout (format): tissue-based
The species named for one assay is Rattus norvegicus. Briefly: Selectivity ratio of Ki for MAO-A in rat liver homogenate to Ki for MAO-B in rat liver homogenate. In a few lines:
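Rat liver MAO; isoform isolated by blocking the other with pargyline or clorgyline. p-Tyramine substrate (2.5 mM for MAO-B). Inhibitor (DMSO) pre-incubated with homogenate 60 min, 37 °C. Holt coupled assay (vanillinic acid, 4-aminoantipyrine, peroxidase; potassium phosphate pH 7.6) read at 498 nm, 37 °C, 60 min. Ki from kinetics, mean of three experiments; index = Ki(MAO-A)/Ki(MAO-B).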

Assay [1] has as its target T1, Amine oxidase [flavin-containing] A (Rattus norvegicus, UniProt P21396).
T1 sequence (P21396 whole entry): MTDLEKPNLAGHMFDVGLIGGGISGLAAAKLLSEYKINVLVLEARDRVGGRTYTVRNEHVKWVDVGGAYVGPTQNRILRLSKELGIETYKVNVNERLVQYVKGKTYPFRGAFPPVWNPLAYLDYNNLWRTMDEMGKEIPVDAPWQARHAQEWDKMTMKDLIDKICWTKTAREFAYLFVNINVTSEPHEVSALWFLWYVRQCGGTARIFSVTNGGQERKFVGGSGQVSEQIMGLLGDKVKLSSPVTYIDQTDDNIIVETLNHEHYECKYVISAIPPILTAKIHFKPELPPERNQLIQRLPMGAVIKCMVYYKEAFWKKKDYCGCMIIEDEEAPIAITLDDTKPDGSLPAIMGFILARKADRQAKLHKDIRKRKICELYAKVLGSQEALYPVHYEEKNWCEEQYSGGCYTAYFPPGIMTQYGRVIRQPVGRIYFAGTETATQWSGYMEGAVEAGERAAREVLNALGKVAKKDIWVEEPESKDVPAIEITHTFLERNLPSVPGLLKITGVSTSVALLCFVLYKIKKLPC
Briefly: Inhibition of MAO-A in rat liver homogenate by spectrophotometry-based Holt method.

The target in assay [2] is T2, Amine oxidase [flavin-containing] B (Rattus norvegicus, UniProt P19643).
T2 sequence (P19643 whole entry): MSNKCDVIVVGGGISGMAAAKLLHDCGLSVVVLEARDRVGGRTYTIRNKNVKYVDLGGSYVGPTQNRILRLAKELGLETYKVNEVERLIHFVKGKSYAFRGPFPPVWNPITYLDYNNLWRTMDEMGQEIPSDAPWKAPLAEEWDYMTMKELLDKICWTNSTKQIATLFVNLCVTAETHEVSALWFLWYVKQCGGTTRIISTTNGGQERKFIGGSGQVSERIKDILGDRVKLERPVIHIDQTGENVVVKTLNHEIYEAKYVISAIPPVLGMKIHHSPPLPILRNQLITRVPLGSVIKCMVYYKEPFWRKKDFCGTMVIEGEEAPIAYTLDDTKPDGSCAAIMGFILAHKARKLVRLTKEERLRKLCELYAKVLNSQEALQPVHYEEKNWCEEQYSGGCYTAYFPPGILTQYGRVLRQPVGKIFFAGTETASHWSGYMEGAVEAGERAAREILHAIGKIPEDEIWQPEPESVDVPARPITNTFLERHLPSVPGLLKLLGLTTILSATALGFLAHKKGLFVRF
As to the kind of experiment: Inhibition of MAO-B in rat liver homogenate by spectrophotometry-based Holt method.

The values below come from ChEMBL document CHEMBL1153160, “Towards development of selective and reversible pyrazoline based MAO-inhibitors: Synthesis, biological evaluation and docking studies” (Bioorg Med Chem Lett, 2010).

As for `Oc1ccc(C2CC(c3ccccc3O)=NN2)cc1` (stereo not given), the Ratio Ki in the assay filed under Rattus norvegicus came to 6.49. Besides, the Ki (as a rule, the equilibrium dissociation constant of an inhibitor or competing ligand from its target) in assay [1] amounted to 3.9 µM; in assay [2], 0.6 µM.

Regarding `Cc1ccc(S(=O)(=O)N2N=C(c3ccccc3O)CC2c2ccc(O)cc2)cc1` (stereo not given), affinity in assay [1] was put at a Ki of 0.6 µM. This counts as sub-micromolar.

As for `Cc1ccc(S(=O)(=O)N2N=C(c3ccccc3O)CC2c2ccccc2O)cc1` (stereo not given), the Ki in assay [1] stood at 0.36 µM; in assay [2], 620 µM.

For the molecule `O=S(=O)(c1ccccc1)N1N=C(c2ccccc2O)CC1c1ccc(O)cc1` (stereo not given), the values for the inhibition constant (Ki) in assay [1] and in assay [2] were 0.68 µM and 700 µM, respectively.

With `O=S(=O)(c1ccccc1)N1N=C(c2ccccc2O)CC1c1ccccc1O` (stereo not given), the Ki was 0.91 µM in assay [1] and 1550 µM in assay [2].

As to `Oc1ccccc1C1=NNC(c2ccccc2O)C1` (stereo not given), in the assay listed under Rattus norvegicus, the Ratio Ki turned out to be 4.74. Moreover, the Ki amounted to 3.7 µM in assay [1] and 0.78 µM in assay [2].

Consider `N=C(NO)N1N=C(c2ccccc2O)CC1c1ccccc1O` (stereo not given), for which the values for the Ki in assay [1] and in assay [2] were 15.7 µM and 96.8 µM, respectively.

In the case of `O=C(c1ccccc1)N1N=C(c2ccccc2O)CC1c1ccccc1O` (stereo not given), in assay [1], the Ki is 0.8 µM.

Turning to `O=C(c1ccccc1)N1N=C(c2ccccc2O)CC1c1ccc(O)cc1` (stereo not given), the Ki in assay [1] was 5.77 µM; in assay [2], 20300 µM.

For the molecule `N=C(NO)N1N=C(c2ccccc2O)CC1c1ccc(O)cc1` (stereo not given), the values for the Ki in assay [1] and in assay [2] were 10.6 µM and 210 µM, respectively.
